How the values were obtained:
[1] = target: T1, Human immunodeficiency virus type 1 integrase (Human immunodeficiency virus 1, UniProt Q7ZJM1); assay: Inhibition of HIV1 integrase 3'-processing activity expressed in Escherichia coli by PAGE
Outline: (§1)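 Recombinant IN expressed in E. coli and purified with 10% glycerol in all buffers. 10 μL reactions held 400 nM IN, 20 nM 5'-end [³²P]-labeled oligonucleotide substrate and inhibitor at various concentrations, with 10% DMSO controls. Buffer was 50 mM MOPS pH 7.2 with 7.5 mM MgCl₂ (final), 30 min at 37 °C. Stopped with EDTA/formamide loading dye.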

[2] = target: T1, Human immunodeficiency virus type 1 integrase; assay: Inhibition of HIV1 integrase strand transfer activity expressed in Escherichia coli by PAGE; outline: as §1

T1 sequence (Q7ZJM1 whole entry): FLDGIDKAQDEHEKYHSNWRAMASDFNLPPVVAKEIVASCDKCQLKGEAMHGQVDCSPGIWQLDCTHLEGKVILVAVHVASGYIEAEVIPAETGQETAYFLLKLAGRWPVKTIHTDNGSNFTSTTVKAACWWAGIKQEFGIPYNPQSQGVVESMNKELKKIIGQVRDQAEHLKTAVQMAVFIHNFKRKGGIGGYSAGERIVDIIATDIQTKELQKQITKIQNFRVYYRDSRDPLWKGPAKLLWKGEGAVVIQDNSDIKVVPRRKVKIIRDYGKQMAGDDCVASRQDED

Structure (SMILES)	IC50 [1]	IC50 [2]
C[C@H](C1CCc2ccccc21)N1Cc2ccc(O)c(O)c2C1=O (stereo partly specified)	> 333 µM	99 µM
O=C1c2ccc(O)c(O)c2C(=O)N1Cc1ccc2ccccc2c1	18 µM	0.96 µM
O=C1c2ccc(O)c(O)c2C(=O)N1[C@H]1CCc2ccccc21	128 µM	1.8 µM
O=C1c2ccc(O)c(O)c2C(=O)N1[C@H]1CCCc2ccccc21	111 µM	10 µM
C[C@H](c1ccc2ccccc2c1)N1Cc2ccc(O)c(O)c2C1=O	> 111 µM	24 µM
O=C1c2ccc(O)c(O)c2C(=O)N1CCc1ccccc1	157 µM	6.8 µM
C[C@@H](c1ccc2ccccc2c1)N1Cc2ccc(O)c(O)c2C1=O	> 111 µM	4.6 µM
C[C@@H](C1CCc2ccccc21)N1Cc2ccc(O)c(O)c2C1=O (stereo partly specified)	> 333 µM	6 µM
O=C1c2ccc(O)c(O)c2C(=O)N1Cc1ccccc1		0.39 µM
C[C@@H](c1ccccc1)N1Cc2ccc(O)c(O)c2C1=O	> 333 µM	45 µM
O=C1c2c(ccc(O)c2O)CN1Cc1ccc2ccccc2c1	24 µM	0.8 µM
C[C@H](c1ccccc1)N1Cc2ccc(O)c(O)c2C1=O	> 333 µM	100 µM
O=C1c2ccc(O)c(O)c2C(=O)N1[C@@H]1CCCc2ccccc21	> 333 µM	81 µM
O=C1c2ccc(O)c(O)c2C(=O)N1C1Cc2ccccc2C1	37 µM	4 µM
C[C@@H](c1cccc2ccccc12)N1Cc2ccc(O)c(O)c2C1=O	> 111 µM	4 µM
O=C1c2ccc(O)c(O)c2C(=O)N1[C@@H]1CCc2ccccc21	290 µM	12 µM
O=C1c2c(ccc(O)c2O)CN1C1Cc2ccccc2C1	> 333 µM	23 µM
C[C@@H](C1CCCc2ccccc21)N1Cc2ccc(O)c(O)c2C1=O (stereo partly specified)	> 333 µM	9 µM
O=C1c2ccc(O)c(O)c2C(=O)N1Cc1cccc2ccccc12	150 µM	0.72 µM
C[C@H](C1CCCc2ccccc21)N1Cc2ccc(O)c(O)c2C1=O (stereo partly specified)	> 333 µM	121 µM
C[C@H](c1cccc2ccccc12)N1Cc2ccc(O)c(O)c2C1=O	> 111 µM	48.3 µM
